Assay results reported in ChEMBL document CHEMBL3797022, “New applications for known drugs: Human glycogen synthase kinase 3 inhibitors as modulators of Aspergillus fumigatus growth” (Eur J Med Chem, 2016).
pIC50: −log10 of the molar value. Active and inactive are the calls of the source. The calls are words filed in the database; no cut-off is given here.

Legend:
[1] = tested on: Aspergillus fumigatus; assay: Anifungal activity against Aspergillus fumigatus AF293 assessed as growth inhibition at 100 uM after 48 to 72 hrs by Neubauer chamber analysis; format: functional
Summary of the method: (§1)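 A. fumigatus wild-type prototroph conidia were used, 10^3 spores counted by Neubauer chamber and inoculated centrally onto 1 ml AMM. Inhibitors were dissolved in DMSO from 50 mM stocks and added to melted medium, with a DMSO-only control. Colonial growth was scored at 37°C after 48 and 72 h.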

[2] = tested on: Aspergillus fumigatus; assay: Anifungal activity against Aspergillus fumigatus CBS144 assessed as growth inhibition at 100 uM after 48 to 72 hrs by Neubauer chamber analysis; format: functional, organism-based; summary of the method: as §1
[3] = tested on: Aspergillus nidulans; assay: Anifungal activity against Aspergillus nidulans MAD4100 deficient in crzA assessed as growth inhibition after 72 hrs by Neubauer chamber analysis; format: functional, organism-based
Summary of the method: (§2)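 A. nidulans prototroph strains (wild type MAD4096; crzAΔ MAD4100) were point-inoculated with 10^3 conidia, counted by Neubauer chamber, onto 1 ml AMM. The medium contained inhibitor from a 50 mM DMSO stock added to the melted agar, with a matching DMSO control. Colonial growth was evaluated photographically after 72 h at 37°C.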

[4] = tested on: Aspergillus nidulans; assay: Anifungal activity against Aspergillus nidulans MAD4096 assessed as growth inhibition after 72 hrs by Neubauer chamber analysis; format: functional, organism-based; summary of the method: as §2
[5] = tested on: Aspergillus fumigatus; assay: Anifungal activity against Aspergillus fumigatus CM237 assessed as growth inhibition at 100 uM after 48 to 72 hrs by Neubauer chamber analysis; format: functional, organism-based; summary of the method: as §1
[6] = tested on: Aspergillus nidulans; assay: Anifungal activity against Aspergillus nidulans MAD4097 deficient in sltA assessed as reduction in colonial diameter at 50 uM after 72 hrs by Neubauer chamber analysis; format: functional, organism-based
Summary of the method: (§3)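 A. nidulans sltA-deleted prototroph MAD4097, alongside wild-type MAD4096 and crzA-null MAD4100, tested on solid minimal medium (AMM) containing increasing inhibitor concentrations, added from DMSO stock (stock 50 mM); equal DMSO in control medium. 10^3 spores (Neubauer chamber count) centrally inoculated per well; 37°C for 72 h, colonies then photographed and colonial growth evaluated.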

[7] = biological target: Glycogen synthase kinase-3 beta (Homo sapiens, UniProt P49841); assay: Inhibition of human recombinant GSK3beta expressed in Escherichia coli using GS-1 as substrate incubated for 20 mins by gamma[32P]ATP-based scintillation counting analysis
[8] = tested on: Aspergillus fumigatus; assay: Anifungal activity against Aspergillus fumigatus AF293 assessed as growth inhibition at 5 uM after 72 hrs by Neubauer chamber analysis; format: functional
Summary of the method: (§4)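 Wild-type prototroph A. fumigatus strains (CM237, AF293, CBS144) grown on solid minimal medium (AMM) with inhibitor added from DMSO stock (stock 50 mM); DMSO-only medium as control. 10^3 spores (counted by Neubauer chamber) centrally point-inoculated per well; incubated at 37°C, colonial growth scored after 48 and 72 h.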

[9] = tested on: Aspergillus fumigatus; assay: Anifungal activity against Aspergillus fumigatus CM237 assessed as growth inhibition at 5 uM after 72 hrs by Neubauer chamber analysis; format: functional, organism-based; summary of the method: as §4
[10] = tested on: Aspergillus nidulans; assay: Anifungal activity against Aspergillus nidulans MAD4097 deficient in sltA assessed as growth inhibition after 72 hrs by Neubauer chamber analysis; format: functional, organism-based; summary of the method: as §3
[11] = tested on: Aspergillus fumigatus; assay: Anifungal activity against Aspergillus fumigatus CM237 assessed as growth inhibition at 5 uM after 48 hrs by Neubauer chamber analysis; format: functional, organism-based; summary of the method: as §4
[12] = tested on: Aspergillus fumigatus; assay: Anifungal activity against Aspergillus fumigatus AF293 assessed as growth inhibition at 5 uM after 48 hrs by Neubauer chamber analysis; format: functional; summary of the method: as §4
[13] = tested on: Aspergillus fumigatus; assay: Anifungal activity against Aspergillus fumigatus CBS144 assessed as growth inhibition at 5 uM after 48 to 72 hrs by Neubauer chamber analysis; format: functional, organism-based; summary of the method: as §4
[14] = tested on: Aspergillus fumigatus; assay: Anifungal activity against Aspergillus fumigatus CBS144 assessed as growth inhibition at 50 uM after 48 to 72 hrs by Neubauer chamber analysis; format: functional, organism-based; summary of the method: as §1
[15] = tested on: Aspergillus fumigatus; assay: Anifungal activity against Aspergillus fumigatus AF293 assessed as growth inhibition at 50 uM after 48 to 72 hrs by Neubauer chamber analysis; format: functional; summary of the method: as §1
[16] = tested on: Aspergillus fumigatus; assay: Anifungal activity against Aspergillus fumigatus CM237 assessed as growth inhibition at 50 uM after 48 to 72 hrs by Neubauer chamber analysis; format: functional, organism-based; summary of the method: as §1
[17] = tested on: Aspergillus nidulans; assay: Anifungal activity against Aspergillus nidulans MAD4097 deficient in sltA assessed as reduction in colonial diameter at 10 uM after 72 hrs by Neubauer chamber analysis; format: functional; details: MAD4097, 72 h; summary of the method: as §3
[18] = tested on: Aspergillus nidulans; assay: Anifungal activity against Aspergillus nidulans MAD4096 assessed as growth inhibition at 50 uM after 72 hrs by Neubauer chamber analysis; format: functional, organism-based; summary of the method: as §2

Glycogen synthase kinase-3 beta, sequence (P49841 whole entry): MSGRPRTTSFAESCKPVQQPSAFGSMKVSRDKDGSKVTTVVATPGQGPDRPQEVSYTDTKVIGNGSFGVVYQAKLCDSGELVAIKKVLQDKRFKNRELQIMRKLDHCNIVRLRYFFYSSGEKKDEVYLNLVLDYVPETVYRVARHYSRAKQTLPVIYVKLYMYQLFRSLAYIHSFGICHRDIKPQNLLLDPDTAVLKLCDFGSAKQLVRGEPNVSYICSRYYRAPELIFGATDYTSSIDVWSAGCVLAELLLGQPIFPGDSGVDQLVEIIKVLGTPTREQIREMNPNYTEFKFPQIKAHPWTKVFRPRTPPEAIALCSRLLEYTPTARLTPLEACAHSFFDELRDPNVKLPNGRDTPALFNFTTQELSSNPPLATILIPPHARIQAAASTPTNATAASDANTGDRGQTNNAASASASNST

For `O=c1sn(-c2cccc3ccccc23)c(=O)n1Cc1ccccc1`, the “growth inhibition (GI)” value [1] was “inactive”, the “growth inhibition (GI)” value [2] was “inactive” and the “growth inhibition (GI)” value [3] was “inactive”. The “growth inhibition (GI)” value [4] was “inactive”, the “growth inhibition (GI)” value [5] was “inactive” and the inhibition [6] was “Active”.
With `COc1ccc(CNC(=O)Nc2nc(C)c(C(C)=O)s2)cc1` the “growth inhibition (GI)” value [3] was “inactive”, the pIC50 [7] was 6.22 and the “growth inhibition (GI)” value [4] was “inactive”.
With `O=C(CCl)c1scc(Br)c1Br` the “growth inhibition (GI)” value [8] was “inactive”, the “growth inhibition (GI)” value [9] was “inactive” and the “growth inhibition (GI)” value [3] was “inactive”. The “growth inhibition (GI)” value [10] was “Active”, the “growth inhibition (GI)” value [11] was “Active” and the “growth inhibition (GI)” value [12] was “Active”. The “growth inhibition (GI)” value [13] was “Active”.
With `CCCCCCCCCCCC(=O)NNC(=O)c1c(O)c2ccccc2n(CC)c1=O` the “growth inhibition (GI)” value [3] was “inactive”, the pIC50 [7] was 5.55 and the “growth inhibition (GI)” value [4] was “inactive”.
`Cn1sc(=O)n(Cc2ccccc2)c1=O` was tested, and the “growth inhibition (GI)” value [14] was “Active”, the “growth inhibition (GI)” value [15] was “Active” and the “growth inhibition (GI)” value [3] was “inactive”. For the same compound, the “growth inhibition (GI)” value [16] was “Active”, the inhibition at 10 µM [17] was 50% and the “growth inhibition (GI)” value [18] was “Active”.
